Measurements: ChEMBL document CHEMBL1649147, “Antistaphylococcal activity of dihydrophthalazine antifolates, a family of novel antibacterial drugs” (2009)
≈ marks a conversion by molar mass, not a printed value.

Experiments:
[1] = system: Staphylococcus epidermidis; assay: Antibacterial activity against methicillin-susceptible coagulase-negative Staphylococcus epidermidis 057 by broth macrodilution method; assay type: functional
Staphylococcus aureus [2] = assay: Antibacterial activity against Staphylococcus aureus 145 assessed as change in MIC by agar dilution method after serial passages in the absence of antibiotic relative to control; assay type: functional
How it was run: (§1)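 After drug-selective serial passage, selected clones were passaged 10 times in antibiotic-free MHB. MICs were then redetermined, and the change is expressed as log2 dilution steps.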

[3] = system: Staphylococcus epidermidis; assay: Antibacterial activity against coagulase-negative Staphylococcus epidermidis 057 after 10 passages in MBH without antibiotic by agar dilution method; assay type: functional; how it was run: as §1
Staphylococcus aureus [4] = assay: Antibacterial activity against Staphylococcus aureus 145 assessed as change in MIC by agar dilution method after serial passages in presence of antibiotic relative to control; assay type: functional
How it was run: (§2)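 Serial passage under drug. Inoculum was ~1 × 10^6 CFU/ml from overnight MHA growth, in 1 ml MHB at 35°C for 24 h. Drug ranged from 4 log2 steps above to 3 log2 steps below the MIC. […] MIC change is given as log2 steps.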

[5] = system: Staphylococcus epidermidis; assay: Antibacterial activity against coagulase-negative Staphylococcus epidermidis 345 assessed as change in MIC by agar dilution method after serial passages in the absence of antibiotic relative to control; assay type: functional; how it was run: as §1
[6] = system: Staphylococcus epidermidis; assay: Antibacterial activity against coagulase-negative Staphylococcus epidermidis 345 by agar dilution method; assay type: functional
How it was run: (§3)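 MICs by agar dilution on Mueller-Hinton agar following CLSI guidelines. S. aureus ATCC 29213 and E. faecalis ATCC 29212 were run as quality controls with each set, and test-strain MICs were kept only if control MICs fell within acceptable ranges.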

[7] = system: Staphylococcus epidermidis; assay: Antibacterial activity against coagulase-negative Staphylococcus epidermidis 051 assessed as change in MIC by agar dilution method after serial passages in presence of antibiotic relative to control; assay type: functional; how it was run: as §2
Staphylococcus aureus [8] = assay: Antibacterial activity against Staphylococcus aureus 145
[9] = system: Staphylococcus epidermidis; assay: Antibacterial activity against methicillin-resistant, Linezolid non-susceptible coagulase-negative Staphylococcus epidermidis 345 by agar dilution method; assay type: functional
Staphylococcus aureus [10] = assay: Antibacterial activity against vancomycin-resistant Staphylococcus aureus VRS1 assessed as change in MIC by agar dilution method after serial passages in presence of antibiotic relative to control; assay type: functional
How it was run: (§4)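 Daily serial passage for up to 50 days at 35°C for 24 h in 1 ml MHB. […] Each transfer used 10 µl from the tube nearest the MIC (1–2 dilutions below) with the same turbidity as the drug-free control. […] MICs were measured by agar dilution, with changes given as log2 steps.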

[11] = system: Staphylococcus epidermidis; assay: Antibacterial activity against methicillin-susceptible coagulase-negative Staphylococcus epidermidis 051 by broth macrodilution method; assay type: functional
[12] = system: Staphylococcus epidermidis; assay: Antibacterial activity against coagulase-negative Staphylococcus epidermidis 051 assessed as change in MIC by agar dilution method after serial passages in the absence of antibiotic relative to control; assay type: functional; how it was run: as §1
[13] = system: coagulase-negative staphylococci; assay: Antibacterial activity against Tmp-resistant coagulase-negative staphylococci by agar dilution method
[14] = system: Staphylococcus epidermidis; assay: Antibacterial activity against methicillin-resistant coagulase-negative Staphylococcus epidermidis 225 by broth macrodilution method; assay type: functional
[15] = system: Staphylococcus epidermidis; assay: Antibacterial activity against coagulase-negative Staphylococcus epidermidis 345 after 10 passages in MBH without antibiotic by agar dilution method; assay type: functional; how it was run: as §1
[16] = system: Staphylococcus epidermidis; assay: Antibacterial activity against coagulase-negative Staphylococcus epidermidis 051 after 10 passages in MBH without antibiotic by agar dilution method; assay type: functional; how it was run: as §1
[17] = system: coagulase-negative staphylococci; assay: Antibacterial activity against Tmp-susceptible coagulase-negative staphylococci by agar dilution method
Staphylococcus aureus [18] = assay: Antibacterial activity against Staphylococcus aureus ATCC 29213 assessed as change in MIC by agar odilution method after serial passages in presence of antibiotic relative to control; assay type: functional, ATCC29213; how it was run: as §2
[19] = system: Staphylococcus epidermidis; assay: Antibacterial activity against coagulase-negative Staphylococcus epidermidis 225 after 10 passages in MBH without antibiotic by agar dilution method; assay type: functional; how it was run: as §1
Staphylococcus aureus [20] = assay: Antibacterial activity against methicillin-resistant Staphylococcus aureus by agar dilution method; assay type: functional
How it was run: (§5)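 Agar dilution on Mueller-Hinton agar per CLSI guidelines. S. aureus ATCC 29213 and E. faecalis ATCC 29212 were run with each set, and test MICs were accepted only when the control strains fell within acceptable ranges.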

Staphylococcus aureus [21] = assay: Antibacterial activity against methicillin-susceptible, vancomycin-intermediate Staphylococcus aureus 505 by broth macrodilution method; assay type: functional
[22] = system: coagulase-negative staphylococci; assay: Antibacterial activity against methicillin-resistant coagulase-negative staphylococci by agar dilution method
[23] = system: Staphylococcus epidermidis; assay: Antibacterial activity against coagulase-negative Staphylococcus epidermidis 197 assessed as change in MIC by agar dilution method after serial passages in presence of antibiotic relative to control; assay type: functional; how it was run: as §2
Staphylococcus aureus [24] = assay: Antibacterial activity against methicillin-susceptible Staphylococcus aureus ATCC 29213 after 50 passages by agar dilution method; assay type: functional; details: ATCC29213; how it was run: as §4
Staphylococcus aureus [25] = assay: Antibacterial activity against methicillin-susceptible Staphylococcus aureus by agar dilution method; assay type: functional; how it was run: as §5
Staphylococcus aureus [26] = assay: Antibacterial activity against vancomycin-resistant Staphylococcus aureus VRS1 by broth macrodilution method; assay type: functional
How it was run: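 Michigan VRSA strain, one of 12 staphylococci later used in time-kill studies. MIC was determined by broth macrodilution and reported in μg/ml.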

[27] = system: Staphylococcus epidermidis; assay: Antibacterial activity against coagulase-negative Staphylococcus epidermidis 057 assessed as change in MIC by agar dilution method after serial passages in the absence of antibiotic relative to control; assay type: functional; how it was run: as §1
[28] = system: Staphylococcus epidermidis; assay: Antibacterial activity against coagulase-negative Staphylococcus epidermidis 057 by agar dilution method; assay type: functional
How it was run: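 Agar dilution MIC determined on Mueller-Hinton agar following CLSI guidelines. S. aureus ATCC 29213 and Enterococcus faecalis ATCC 29212 were run as quality controls with each set, and test MICs were accepted only when the control MICs fell within acceptable ranges. Test organism was a coagulase-negative S. epidermidis strain.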

Staphylococcus aureus [29] = assay: Antibacterial activity against Staphylococcus aureus ATCC 43300 assessed as change in MIC by agar dilution method after serial passages in presence of antibiotic relative to control; assay type: functional; how it was run: as §2
Staphylococcus aureus [30] = assay: Antibacterial activity against methicillin-susceptible Staphylococcus aureus ATCC 29213 by broth macrodilution method; assay type: functional; details: ATCC29213
[31] = system: Staphylococcus epidermidis; assay: Antibacterial activity against coagulase-negative Staphylococcus epidermidis 057 assessed as change in MIC by agar dilution method after serial passages in presence of antibiotic relative to control; assay type: functional; how it was run: as §2
[32] = system: Staphylococcus epidermidis; assay: Antibacterial activity against coagulase-negative Staphylococcus epidermidis 225 assessed as change in MIC by agar dilution method after serial passages in the absence of antibiotic relative to control; assay type: functional; how it was run: as §1
Staphylococcus aureus [33] = assay: Antibacterial activity against methicillin-resistant Staphylococcus aureus ATCC 43300 by broth macrodilution method; assay type: functional; details: ATCC43300
Staphylococcus aureus [34] = assay: Antibacterial activity against methicillin-resistant and vancomycin-resistant Staphylococcus aureus VRS1 by agar dilution method; assay type: functional; how it was run: as §5
Staphylococcus aureus [35] = assay: Antibacterial activity against methicillin-resistant Staphylococcus aureus 507 by broth macrodilution method; assay type: functional
[36] = system: Staphylococcus epidermidis; assay: Antibacterial activity against methicillin-resistant, vancomycin-intermediate coagulase-negative Staphylococcus epidermidis 225 by agar dilution method; assay type: functional; how it was run: as §5
Staphylococcus aureus [37] = assay: Antibacterial activity against Tmp-susceptible coagulase-negative Staphylococcus aureus by agar dilution method; assay type: functional; how it was run: as §3

For COc1cc(Cc2cnc(N)nc2N)cc(/C=C/C(=O)N2N=Cc3ccccc3C2c2cnc(N(C)C)nc2)c1OC (configuration not stated), the MIC [1] was 4 µg/mL (≈ 7.07 µM), the “fold change (FC)” value (Staphylococcus aureus [2]) was 0 and the MIC [3] was 128 µg/mL (≈ 226 µM). The “fold change (FC)” value (Staphylococcus aureus [4]) was 10, the “fold change (FC)” value [5] was -7 and the MIC [6] was 0.06 µg/mL (≈ 0.106 µM). The “fold change (FC)” value [7] was 11, the MIC (Staphylococcus aureus [8]) was 0.25 µg/mL (≈ 0.442 µM) and the MIC [9] was 0.06 µg/mL (≈ 0.106 µM). The “fold change (FC)” value (Staphylococcus aureus [10]) was 10, the MIC [11] was 0.125 µg/mL (≈ 0.221 µM) and the “fold change (FC)” value [12] was -6. The MIC50 [13] was 0.125 µg/mL (≈ 0.221 µM), the MIC90 [13] was 0.5 µg/mL (≈ 0.884 µM) and the MIC [14] was 0.125 µg/mL (≈ 0.221 µM). It also gave an MIC [15] of 2 µg/mL (≈ 3.54 µM), an MIC [16] of 4 µg/mL (≈ 7.07 µM) and an MIC50 [17] of 0.016 µg/mL (≈ 0.0283 µM). The MIC90 [17] was 0.03 µg/mL (≈ 0.053 µM), the “fold change (FC)” value (Staphylococcus aureus [18]) was 3 and the MIC [19] was 2 µg/mL (≈ 3.54 µM). The MIC50 (Staphylococcus aureus [20]) was 0.03 µg/mL (≈ 0.053 µM), the MIC90 (Staphylococcus aureus [20]) was 0.125 µg/mL (≈ 0.221 µM) and the MIC (Staphylococcus aureus [21]) was 0.03 µg/mL (≈ 0.053 µM). For the same compound, the MIC50 [22] was 0.06 µg/mL (≈ 0.106 µM), the MIC90 [22] was 0.5 µg/mL (≈ 0.884 µM) and the “fold change (FC)” value [23] was 1. The MIC (Staphylococcus aureus [24]) was 0.5 µg/mL (≈ 0.884 µM), the MIC50 (Staphylococcus aureus [25]) was 0.03 µg/mL (≈ 0.053 µM) and the MIC90 (Staphylococcus aureus [25]) was 0.25 µg/mL (≈ 0.442 µM). The MIC (Staphylococcus aureus [26]) was 0.5 µg/mL (≈ 0.884 µM), the “fold change (FC)” value [27] was -1 and the MIC [28] was 8 µg/mL (≈ 14.1 µM). For the same compound, the “fold change (FC)” value (Staphylococcus aureus [29]) was 5, the MIC (Staphylococcus aureus [30]) was 0.06 µg/mL (≈ 0.106 µM) and the “fold change (FC)” value [31] was 5. For the same compound, the “fold change (FC)” value [32] was -7, the MIC (Staphylococcus aureus [33]) was 0.03 µg/mL (≈ 0.053 µM) and the MIC (Staphylococcus aureus [34]) was 0.25 µg/mL (≈ 0.442 µM). It also gave an MIC (Staphylococcus aureus [35]) of 0.125 µg/mL (≈ 0.221 µM), an MIC [36] of 0.25 µg/mL (≈ 0.442 µM) and an MIC (Staphylococcus aureus [37]) of at most 0.008 µg/mL.
